NPR1 activator: GC-A stimulated cGMP production enhancers – HEK293 GC-A cells, cGMP TR-FRET, EC30 ANP, primary screen. Atrial natriuretic peptide receptor 1 (Homo sapiens), P16066. 0% at EC30 ANP, 100% saturating ANP. activation, % at 10 µM. actives 0.14% (n = 370,000); in the data active = activation above about 40%
XiGFP reactiv: activators of inactive X chromosome reactivation, primary screen, imaging, XiGFP fibroblasts, GFP high-content imaging, set 2. actives 0.055% (n = 360,000). AID 743238, 2013. activation, % at 7.58 µM. XiGFP mouse fibroblasts, % GFP-positive cells imaging, 3 d; cells co-treated with 5-aza-dC sensitizer; scaled so ellipticine positive control = 100%;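 active = mean normalized replicate activation at least 10% and every replicate at or above 10%; inconclusive = only one of the two criteria met; inactive = mean below 10% and not all replicates reach 10%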
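Material: XiGFP fibroblasts, SV40-immortalized. Buffer or medium: DMEM plus 5-aza-dC sensitizer. Compound: single concentration per compound, delivered by pin transfer. Times: 3 days compound exposure. Controls: ellipticine 6 µM.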
CaV13 ICDI inh: Disruptors of the CACNA1D IQ motif to Ca2+-dependent inactivation inhibitor domain association, primary screening, Förster resonance energy transfer in intact living … | HEK cells, CFP/YFP FRET ICDI-IQ, plate reader, 10 min; percent FRET-ratio fall versus neutral wells | inhibition, % at 12.3 µM | actives 0.098% (n = 340,000);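 active = mean replicate inhibition of at least 30% and at least 1% of replicates passing that level; inconclusive = only one of the two criteria is met; inactive = neither criterion is met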
Vif imaging: HIV Vif self-association inhibitors, primary screen, imaging, HEK293T, single point; HEK293T cells, Vif self-association by quenched fluorescence, 24 h; inhibition, % at 7.49 µM; actives 0.35% (n = 340,000); AID 602346, 2012; in the data active = inhibition above about 50%, passing the limit was not always enough; inconclusive = no clear call, values can overlap the other calls; inactive = below about 31%
NPR2 activator: human GC-B receptor activators, primary screen, HEK293 GC-B cells, cGMP TR-FRET, EC30 CNP. AID 1920062, 2024. 0% at EC30 CNP, 100% saturating CNP. actives 0.11% (n = 370,000). activation, % at 10 µM;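 active = activation at 10 µM reaching about 35% in either raw or pattern-adjusted values, limit read from the data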
Target sequence (P20594 whole entry, looked up): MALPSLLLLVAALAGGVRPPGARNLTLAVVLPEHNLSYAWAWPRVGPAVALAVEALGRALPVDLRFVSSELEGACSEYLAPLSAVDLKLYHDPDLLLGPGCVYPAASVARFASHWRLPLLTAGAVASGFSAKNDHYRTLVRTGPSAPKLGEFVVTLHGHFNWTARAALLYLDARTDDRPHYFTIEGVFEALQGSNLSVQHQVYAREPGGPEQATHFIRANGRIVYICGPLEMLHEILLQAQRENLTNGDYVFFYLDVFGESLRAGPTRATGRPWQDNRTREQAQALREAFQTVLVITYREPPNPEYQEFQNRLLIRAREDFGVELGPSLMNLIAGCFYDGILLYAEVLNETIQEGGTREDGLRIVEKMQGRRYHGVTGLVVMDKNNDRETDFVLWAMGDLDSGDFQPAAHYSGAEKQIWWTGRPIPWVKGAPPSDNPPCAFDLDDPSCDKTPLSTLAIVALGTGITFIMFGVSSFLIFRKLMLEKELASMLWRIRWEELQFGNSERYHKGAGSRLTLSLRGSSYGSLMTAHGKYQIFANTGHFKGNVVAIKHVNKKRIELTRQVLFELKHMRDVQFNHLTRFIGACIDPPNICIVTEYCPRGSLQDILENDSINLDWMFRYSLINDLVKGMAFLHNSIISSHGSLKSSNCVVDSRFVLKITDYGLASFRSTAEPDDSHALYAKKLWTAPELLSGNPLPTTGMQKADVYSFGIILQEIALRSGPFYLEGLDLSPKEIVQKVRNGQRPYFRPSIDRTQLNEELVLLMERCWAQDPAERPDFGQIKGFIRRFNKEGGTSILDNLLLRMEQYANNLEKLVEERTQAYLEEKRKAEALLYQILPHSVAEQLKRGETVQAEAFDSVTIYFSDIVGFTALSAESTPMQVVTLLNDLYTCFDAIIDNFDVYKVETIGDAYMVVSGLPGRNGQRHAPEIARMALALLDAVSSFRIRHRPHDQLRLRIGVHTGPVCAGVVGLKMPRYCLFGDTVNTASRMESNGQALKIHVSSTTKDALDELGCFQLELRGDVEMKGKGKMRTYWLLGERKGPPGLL
N-glyco inh: increase of ERlucT glycosylation luciferase signal, primary screen, N-linked glycosylation inhibitor project, D54 ERlucT cells, luminescence, set 2. D54 ERlucT glycosylation luciferase reporter, 24 h; percent of 100 nM tunicamycin response. reporter increase, % at 12.5 µM. actives 0.23% (n = 360,000);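 active = mean luciferase reporter signal, scaled so untreated is 0 and the glycosylation-blocking control 100, at or above a set limit in every replicate; inconclusive = mean reaches the limit but not every replicate does; inactive = mean below the limit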;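 also: luciferase carries N-glycosylation sites so blocking glycosylation raises the light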
Large screens that a line does not name were inactive. A selection: hits, their analogues and other compounds. The true share with any hit is near 0.7%.

CCOC(=O)N1CCc2cc(OC)c(OC)c3c2c1cc1cc(OC)c(OC)cc13	N-glyco inh 26
CCn1c(SCC(=O)NCC2CCCO2)nnc1-c1ccc(Cl)cc1 (stereo not drawn)	Vif imaging 53.5
COc1ccc(Nc2c3c(c(C#N)c4nc5ccccc5n24)CCC3)cc1	NPR1 activator 41 (no result: XiGFP reactiv)
Cn1c(-c2ccccc2)c(/C=N/NC(=O)c2ccc(O)cc2)c2ccccc21	N-glyco inh 54 (no result: XiGFP reactiv)
COc1cc(-c2nc(C(=O)NCC3CCCO3)cc3c2[nH]c2ccccc23)cc(OC)c1OC (stereo not drawn)	NPR1 activator 53.5, NPR2 activator 58.5 (no result: XiGFP reactiv, CaV13 ICDI inh)
Cc1ccc(-c2ccc(C3[C@@H]4CN(S(=O)(=O)c5ccc(C)cc5)C[C@H]3N4)cc2)cc1 (stereo partly drawn)	none (no result: NPR1 activator, CaV13 ICDI inh, Vif imaging, NPR2 activator, N-glyco inh)
C[C@H]1CN([C@@H](C)CO)S(=O)(=O)c2ccc(/C=C/c3ccccc3)cc2O[C@H]1CN(C)C(=O)NC1CCCC1	none (no result: NPR1 activator, CaV13 ICDI inh, Vif imaging, NPR2 activator, N-glyco inh)
NC(=O)c1cccc(-c2coc3c(C(=O)NCc4ccccc4)cccc23)c1	NPR2 activator 37
O=C(O)c1ccccc1C(=O)c1cccc2c(Br)cccc12	NPR1 activator 58
CC(C)c1ccc(NC(=O)CN2C(=O)NC3(CCCCCCC3)C2=O)cc1	N-glyco inh 37
O=C(O)c1cccc(NC(=O)c2cn(-c3ccccc3)nc2-c2ccncc2)c1	none
CN1C2=CC=CC=CC2=[N+](C)C12C=CC(=[N+]([O-])[O-])C=C2[N+](=O)[O-] (stereo not drawn)	none
O=C(O)c1cccc(NC(=O)c2cn(-c3ccccc3)nc2-c2cccc(Br)c2)c1	CaV13 ICDI inh 69
COCC(=O)Nc1ccc2c(c1)C(=O)N(C)C[C@@H](OC)[C@@H](C)CN(Cc1ccncc1)[C@@H](C)CO2	none (no result: NPR1 activator, CaV13 ICDI inh, Vif imaging, NPR2 activator, N-glyco inh)
COc1ccc(NC(=O)CCN2C(=O)C3CC=CCC3C2=O)cc1S(=O)(=O)N1CCCCC1 (stereo not drawn)	Vif imaging 72.9
O=C(NCc1ccccc1)C1Cc2c(-c3cccc(F)c3)ccnc2O1 (stereo not drawn)	N-glyco inh 34.6
CC(C)NC(=O)N(C)C[C@@H]1Oc2ccc(NC(=O)CCCN(C)C)cc2C(=O)N([C@H](C)CO)C[C@H]1C	none (no result: NPR1 activator, CaV13 ICDI inh, Vif imaging, NPR2 activator, N-glyco inh)
CCOC(=O)/C(=C\c1ccccc1)C(=O)c1cc(C(C)=O)c(Nc2ccccc2)s1	N-glyco inh 35.2 (no result: XiGFP reactiv, CaV13 ICDI inh)
O=C(COC(=O)c1ccc(O)cc1)Nc1cc(C(F)(F)F)ccc1Cl	none
Cc1nnc2ccc(-c3ccc(NS(=O)(=O)c4ccccc4[N+](=O)[O-])cc3)nn12	Vif imaging 76.0
CC(=O)c1cccc(NC(=O)CSc2ncc(C(=O)Nc3ccccc3)c(=O)n2C)c1	N-glyco inh 30.1
CN1CCc2c(sc(NC(=O)C3CCCCC3)c2C(N)=O)C1	CaV13 ICDI inh active
CN1CCc2c(sc3c2C(=O)NC(c2cccs2)N3)C1 (stereo not drawn)	Vif imaging 80 (no result: XiGFP reactiv)
CCCN1C(=O)C(O)(c2c(C)[nH]c3ccccc23)c2ccccc21 (stereo not drawn)	none
O=C(NCc1cccc(Cl)c1)C1Cc2c(-c3cccc(F)c3)ccnc2O1 (stereo not drawn)	none
CCC1C/C(=C\c2cc(OC)c(OC)cc2OC)C(=O)/C(=C/c2cc(OC)c(OC)cc2OC)C1 (stereo not drawn)	none (no result: NPR1 activator, XiGFP reactiv, CaV13 ICDI inh, NPR2 activator)
Cc1cccn2c(=O)c(/C=C(\C#N)C(=O)NC3CCS(=O)(=O)C3)c(N3CC(C)OC(C)C3)nc12 (stereo not drawn)	none
O=S(=O)(N[C@H]1CC[C@H](CCNS(=O)(=O)c2ccccc2Cl)O[C@@H]1CO)c1ccccc1	none (no result: NPR1 activator, CaV13 ICDI inh, Vif imaging, NPR2 activator, N-glyco inh)
Nc1nn(-c2ccccc2)c(N)c1N=Nc1ccccc1F	none (no result: Vif imaging)
COc1ccc(-c2nc(C(N)=O)c3[nH]c(=O)n(-c4cccc(Cl)c4)c3n2)cc1OC	N-glyco inh 36 (no result: XiGFP reactiv, CaV13 ICDI inh)
Cc1noc(C)c1NC(=O)Nc1cccc2c1O[C@H](CN(C)S(C)(=O)=O)[C@H](C)CN([C@@H](C)CO)C2=O	none (no result: NPR1 activator, CaV13 ICDI inh, Vif imaging, NPR2 activator, N-glyco inh)
O=C(c1ccc(Cl)c(S(=O)(=O)N2CCCC2)c1)N1CCN(Cc2ccccc2)CC1	none
Cc1cccc(-c2cccc3c4c([nH]c23)[C@@H]2C[C@H]3[C@@H](C(=O)N2CC4)[C@H](C)ON3C)c1	none (no result: XiGFP reactiv, CaV13 ICDI inh, Vif imaging, N-glyco inh)
C[C@@H]1CN([C@@H](C)CO)C(=O)Cc2cc(N(C)C)ccc2O[C@H]1CN(C)Cc1ccc(Cl)c(Cl)c1	none (no result: NPR1 activator, CaV13 ICDI inh, Vif imaging, NPR2 activator, N-glyco inh)
O=[N+]([O-])c1c(Nc2ccccc2O)ccc2nonc12	none
CN1C2=CC=CC=CC2=[N+](C)C12C([N+](=O)[O-])=CC(=[N+]([O-])[O-])C=C2[N+](=O)[O-] (stereo not drawn)	N-glyco inh 29 (no result: Vif imaging)
COc1ccccc1/C=C1/SC(=S)N(C(C)C(=O)NC2C=CS(=O)(=O)C2)C1=O (stereo not drawn)	Vif imaging 55
N#CC(C#N)=C1C=CC=CN1/C(=C\c1ccccc1)C(=O)c1cccs1	CaV13 ICDI inh 63
O=c1oc2ccccc2cc1-c1csc(NN=C2CCCC2)n1	none
O=C(O)c1cc(NN=Nc2cccc([N+](=O)[O-])c2)cc([N+](=O)[O-])c1	none (no result: Vif imaging)
Cc1ccc2nc(-c3ccc(Cl)cc3)c(Cc3cccc(F)c3)n2c1	NPR2 activator 36.4 (no result: Vif imaging, N-glyco inh)
O=C(NCC(F)(F)F)[C@@H]1[C@@H](CO)[C@@H]2Cn3c(cccc3=O)[C@@H]2N1C(=O)C1CCCC1	none (no result: NPR1 activator, CaV13 ICDI inh, Vif imaging, NPR2 activator, N-glyco inh)
CCN1CCN(c2cc(C)c3cc(NC(=O)c4ccc(OC)c(OC)c4)ccc3n2)CC1	NPR2 activator 47
Cc1nnc2ccc(-c3ccc(NS(=O)(=O)c4ccccc4)cc3)nn12	none
COc1cc(C(=O)Oc2cccc(C)c2)cc(OC)c1OC	none (no result: XiGFP reactiv, CaV13 ICDI inh)
CCC(C)NC(=O)CO/N=C/c1ccccc1OC(F)F (stereo not drawn)	none
COc1ccc(OC)c(C=Nc2ccccc2-c2nc3ccccc3[nH]2)c1	none
O=C(O)c1cccc(Nc2nc(-c3cc4ccccc4oc3=O)cs2)c1	CaV13 ICDI inh 77
CC(NC(=O)/C(C#N)=C/c1ccc([N+](=O)[O-])o1)c1ccccc1 (stereo not drawn)	XiGFP reactiv 43, Vif imaging inconclusive
COc1ccc(-c2ccc(C#N)c(SCC(=O)NC3CC3)n2)cc1OC	Vif imaging 78
CN1/C(=C\C=C(C#N)C#N)C(C)(C)c2ccccc21	Vif imaging 119
CCCNC(=O)c1ccc(SCC(=O)N(CC)CC)c([N+](=O)[O-])c1	Vif imaging 65
